Structures can show the parent of a compound that is named as a salt. The source made the active and inactive calls. The calls are words filed in the database; no cut-off is given here.
What was measured:
[1] = Cytotoxicity against human MGC803 cells after 72 hrs by MTT assay; format: functional, cell-based; settings: MGC-803, 72 h
[2] = Chemical stability of the compound in deuterated DMSO by NMR spectroscopic analysis; format: physicochemical
[3] = biological target: T1, DNA topoisomerase 1 (Homo sapiens) (UniProt P11387); assay: Inhibition of topoisomerase 1 (unknown origin) assessed as decrease in PBR322 DNA relaxation at 5 to 40 uM after 30 mins by ethidium bromide staining-based agarose gel electrophoresis
T1 sequence (whole entry): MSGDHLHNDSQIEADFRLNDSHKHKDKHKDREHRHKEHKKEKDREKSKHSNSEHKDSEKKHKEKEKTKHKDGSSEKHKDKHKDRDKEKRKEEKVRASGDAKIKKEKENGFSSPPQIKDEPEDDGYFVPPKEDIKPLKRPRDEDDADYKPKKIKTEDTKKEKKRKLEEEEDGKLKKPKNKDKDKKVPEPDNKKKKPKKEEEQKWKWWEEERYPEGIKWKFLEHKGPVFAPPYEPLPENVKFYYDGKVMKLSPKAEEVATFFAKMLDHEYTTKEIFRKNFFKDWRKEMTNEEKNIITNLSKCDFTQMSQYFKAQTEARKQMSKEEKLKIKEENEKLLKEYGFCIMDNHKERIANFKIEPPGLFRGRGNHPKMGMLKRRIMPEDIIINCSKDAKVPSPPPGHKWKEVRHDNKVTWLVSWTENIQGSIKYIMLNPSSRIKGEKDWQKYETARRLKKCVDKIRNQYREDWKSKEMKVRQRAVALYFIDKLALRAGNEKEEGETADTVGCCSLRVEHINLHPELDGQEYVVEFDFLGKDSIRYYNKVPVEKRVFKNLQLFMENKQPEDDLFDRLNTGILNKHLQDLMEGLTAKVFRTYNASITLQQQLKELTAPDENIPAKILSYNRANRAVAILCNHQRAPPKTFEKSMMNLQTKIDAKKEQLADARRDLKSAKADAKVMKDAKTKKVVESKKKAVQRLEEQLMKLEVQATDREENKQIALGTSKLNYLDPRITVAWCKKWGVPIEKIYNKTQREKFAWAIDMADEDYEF
Summary of the method: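 Supercoiled pBR322 plasmid DNA served as substrate. Samples were resolved on 1% agarose gels and stained with ethidium bromide. Supercoiled and relaxed DNA bands were marked on the gel.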

[4] = Cytotoxicity against human HL60 cells after 72 hrs by MTT assay; format: functional, cell-based; settings: HL-60, 72 h
K562 = assay: Cytotoxicity against human K562 cells after 72 hrs by MTT assay; format: functional, cell-based; settings: K562, 72 h
[5] = Cytotoxicity against human HO8910 cells after 72 hrs by MTT assay; format: functional, cell-based; settings: HO-8910, 72 h
NCI-H1975 = assay: Cytotoxicity against human NCI-H1975 cells after 72 hrs by MTT assay; format: functional, cell-based; settings: NCI-H1975, 72 h
[6] = Cytotoxicity against human HCT116 cells after 72 hrs by MTT assay; format: functional, cell-based; settings: HCT-116, 72 h
A549 = assay: Cytotoxicity against human A549 cells after 72 hrs by MTT assay; format: functional, cell-based; settings: A549, 72 h

SMILES | IC50 [1] | Stability [2] | inhibition [3] | IC50 [4] | IC50 (K562) | IC50 [5] | IC50 (NCI-H1975) | IC50 [6] | IC50 (A549)
COC(=O)C[C@H](C)[C@@H](O)[C@]1(C(=O)OC)CC(=O)c2c(ccc(-c3ccc(O)c4c3O[C@]3(C(=O)OC)C(=C(O)C[C@H](C)[C@H]3O)C4=O)c2O)O1 | 2.2 µM | Unstable | Active | 1.6 µM | 11.1 µM | 2 µM | 2.7 µM | – | –
COC(=O)[C@@]12Oc3ccc(-c4ccc(O)c5c4O[C@](C(=O)OC)([C@@H]4OC(=O)C[C@@H]4C)CC5=O)c(O)c3C(=O)C1=C(O)C[C@H](C)[C@H]2O | – | Unstable | – | 7.8 µM | 18.2 µM | > 50 µM | 25.6 µM | > 50 µM | > 50 µM
COc1cccc2c1C(=O)c1c(O)c3c(c(O)c1C2=O)C[C@@](O)(C(=O)CO)C[C@@H]3O[C@H]1C[C@H](N)[C@H](O)[C@H](C)O1 [DOXORUBICIN HYDROCHLORIDE] | 0.2 µM | – | – | – | – | – | 0.8 µM | 0.2 µM | –
COC(=O)[C@@]12Oc3ccc(-c4ccc5c(c4O)C(=O)C4=C(O)C[C@H](C)[C@@H](O)[C@]4(C(=O)OC)O5)c(O)c3C(=O)C1=C(O)C[C@H](C)[C@H]2O | 1.5 µM | – | – | 1 µM | 2 µM | 1.5 µM | – | 0.9 µM | 2.1 µM
COC(=O)[C@@]12Oc3c(-c4ccc(O)c5c4O[C@](C(=O)OC)([C@@H]4OC(=O)C[C@@H]4C)CC5=O)ccc(O)c3C(=O)C1=C(O)C[C@H](C)[C@H]2O | 21.6 µM | Unstable | – | 9.9 µM | – | > 50 µM | > 50 µM | – | > 50 µM
COC(=O)[C@@]12Oc3c(-c4ccc5c(c4O)C(=O)C[C@@](C(=O)OC)([C@@H]4OC(=O)C[C@@H]4C)O5)ccc(O)c3C(=O)C1=C(O)C[C@H](C)[C@H]2O | > 50 µM | Unstable | – | 2.6 µM | 7.1 µM | 10.1 µM | 11.2 µM | – | > 50 µM
COC(=O)C[C@H](C)[C@@H](O)[C@]1(C(=O)OC)CC(=O)c2c(ccc(-c3ccc4c(c3O)C(=O)C3=C(O)C[C@H](C)[C@@H](O)[C@]3(C(=O)OC)O4)c2O)O1 | – | Unstable | – | 2.7 µM | 6.7 µM | 20.8 µM | – | 0.7 µM | 10.6 µM
COC(=O)[C@@]12Oc3ccc(-c4ccc5c(c4O)C(=O)C[C@@](C(=O)OC)([C@@H]4OC(=O)C[C@@H]4C)O5)c(O)c3C(=O)C1=C(O)C[C@H](C)[C@H]2O | 9.8 µM | Unstable | – | 3.1 µM | 9.1 µM | 13.9 µM | > 50 µM | 6.1 µM | 12.7 µM

— ChEMBL document CHEMBL3739368, “Versixanthones A-F, Cytotoxic Xanthone-Chromanone Dimers from the Marine-Derived Fungus Aspergillus versicolor HDN1009” (J Nat Prod, 2015)
